Reference: PMC3690701 (Bioorganic & medicinal chemistry, 2011)

Experiments:
human Pgp = human Pgp (Homo sapiens, UniProt P08183); settings: for logIC50: fitted parameter±standard error, GraphPad Prism, R123 efflux, MDCKII-MDR1
[1] = format: in vivo, rat
[2] = plasma protein binding by ultrafiltration; format: in vitro ADME, rat; settings: 30 min at 37°C, n=3
Method in brief: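 Fresh plasma from naïve rats was incubated with the 18F-labelled tracer for 30 min at 37°C. Bound and free tracer were then separated by ultrafiltration through centrifugal filter devices.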

Pgp/BCRP at the BBB [3] = test: small-animal PET of [18F]4b in rats before/after unlabelled 1; format: in vivo, rat; settings: 25 min after tracer injection, scanned 2 h after 1 (5 mg/kg), p=0.0002
Method in brief: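 Naïve rats were kept under isoflurane (2.5% induction, 1.5–2% maintenance) at about 38°C, with femoral artery and vein catheters. The tracer was given as an i.v. bolus (33±3 MBq) in saline/EtOH/PEG300 (50/15/35). Arterial samples were gamma-counted, and whole-brain TACs were expressed as SUV. Groups were compared by 2-tailed Student's t-test.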

Pgp/BCRP at the BBB [4] = settings: mouse brain, unlabelled 1 0.1-10 mg/kg i.v.; cited from earlier work
Pgp = settings: cited from earlier work
human BCRP = settings: 3H-labelled tariquidar 1 nM, reversed by fumitremorgin C; cited from earlier work

Sequence of human Pgp (P08183 whole entry): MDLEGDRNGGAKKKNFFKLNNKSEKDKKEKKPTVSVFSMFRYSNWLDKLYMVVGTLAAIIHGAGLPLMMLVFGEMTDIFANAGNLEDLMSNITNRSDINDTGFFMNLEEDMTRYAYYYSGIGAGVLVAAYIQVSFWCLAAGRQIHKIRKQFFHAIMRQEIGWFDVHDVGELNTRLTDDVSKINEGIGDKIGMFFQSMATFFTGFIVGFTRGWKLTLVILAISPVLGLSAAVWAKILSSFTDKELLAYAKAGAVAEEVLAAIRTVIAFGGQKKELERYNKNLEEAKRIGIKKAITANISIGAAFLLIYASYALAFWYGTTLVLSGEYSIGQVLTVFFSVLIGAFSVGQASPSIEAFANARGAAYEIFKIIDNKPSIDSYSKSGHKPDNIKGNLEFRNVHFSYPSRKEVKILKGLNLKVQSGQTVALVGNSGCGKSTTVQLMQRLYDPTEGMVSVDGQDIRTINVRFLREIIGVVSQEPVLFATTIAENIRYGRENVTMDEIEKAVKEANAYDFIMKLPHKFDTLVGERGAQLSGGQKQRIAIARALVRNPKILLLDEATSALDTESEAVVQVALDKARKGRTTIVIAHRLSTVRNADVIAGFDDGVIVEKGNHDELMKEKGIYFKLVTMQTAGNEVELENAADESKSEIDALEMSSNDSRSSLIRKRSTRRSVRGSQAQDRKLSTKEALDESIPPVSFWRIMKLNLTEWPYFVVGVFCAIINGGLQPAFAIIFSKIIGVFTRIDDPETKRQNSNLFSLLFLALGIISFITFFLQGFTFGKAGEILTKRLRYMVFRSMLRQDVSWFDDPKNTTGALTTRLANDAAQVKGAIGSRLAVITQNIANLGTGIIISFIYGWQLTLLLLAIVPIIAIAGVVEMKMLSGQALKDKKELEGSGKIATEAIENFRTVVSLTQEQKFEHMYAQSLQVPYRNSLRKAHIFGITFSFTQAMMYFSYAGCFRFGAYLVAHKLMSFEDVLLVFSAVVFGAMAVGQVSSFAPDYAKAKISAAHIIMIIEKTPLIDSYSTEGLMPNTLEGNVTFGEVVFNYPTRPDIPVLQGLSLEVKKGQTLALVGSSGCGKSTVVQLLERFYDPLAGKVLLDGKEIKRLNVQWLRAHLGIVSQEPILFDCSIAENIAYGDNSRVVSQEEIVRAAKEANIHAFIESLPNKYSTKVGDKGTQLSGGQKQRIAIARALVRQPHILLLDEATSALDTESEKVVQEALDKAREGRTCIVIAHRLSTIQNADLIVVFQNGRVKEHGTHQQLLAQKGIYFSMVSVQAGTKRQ

## COc1cc2c(cc1OC)CN(CCc1ccc(NC(=O)c3ccc(Cl)c4c(=O)c5cccc(OC)c5[nH]c34)cc1)CC2 [4a, 1-Chloro-N-(4-(2-(6,7-dimethoxy-1,2,3,4-tetrahydroisoquinolin-2-yl)ethyl)phenyl)-5-methoxyacridone-4-carboxamide]
Human Pgp
  logIC50: 0.58±0.04

## COc1cc2c(cc1OC)CN(CCc1ccc(NC(=O)c3ccc(F)c4c(=O)c5cccc(OC)c5[nH]c34)cc1)CC2 [4b, N-(4-(2-(6,7-dimethoxy-1,2,3,4-tetrahydroisoquinolin-2-yl)ethyl)phenyl)-1-fluoro-5-methoxyacridone-4-carboxamide]
Human Pgp
  logIC50: 0.24±0.04
Human Pgp; human, pH 7.4
  IC50 times higher than 1: about 4 times

## COc1cc2c(cc1OC)CN(CCc1ccc(NC(=O)c3ccc([N+](=O)[O-])c4c(=O)c5cccc(OC)c5[nH]c34)cc1)CC2 [4c, N-(4-(2-(6,7-dimethoxy-1,2,3,4-tetrahydroisoquinolin-2-yl)ethyl)phenyl)-5-methoxy-1-nitroacridone-4-carboxamide]
Human Pgp
  logIC50: 0.21±0.07

## COc1cc2c(cc1OC)CN(CCc1ccc(NC(=O)c3cc(Cl)cc4c(=O)c5cccc(OC)c5[nH]c34)cc1)CC2 [4d, 2-Chloro-N-(4-(2-(6,7-dimethoxy-1,2,3,4-tetrahydroisoquinolin-2-yl)ethyl)phenyl)-5-methoxyacridone-4-carboxamide]
Human Pgp
  logIC50: 0.14±0.08

## COc1cc2c(cc1OC)CN(CCc1ccc(NC(=O)c3cc(F)cc4c(=O)c5cccc(OC)c5[nH]c34)cc1)CC2 [4e, N-(4-(2-(6,7-dimethoxy-1,2,3,4-tetrahydroisoquinolin-2-yl)ethyl)phenyl)-2-fluoro-5-methoxyacridone-4-carboxamide]
Human Pgp
  logIC50: −0.21±0.08

## COc1cc2c(cc1OC)CN(CCc1ccc(NC(=O)c3ccc([18F])c4c(=O)c5cccc(OC)c5[nH]c34)cc1)CC2 [[^18F]4b, 1-[^18F]fluoroelacridar]
[1]; rat brain extracts, 40 min after injection, HPLC
  total radioactivity in brain in the form of unchanged tracer: > 90%
[1]; rat plasma, 40 min sample
  total radioactivity in the form of unchanged tracer, HPLC of SPE fraction 3: 72±27%
[2]
  protein-bound in rat plasma: 98.0±1.7%
Pgp/BCRP at the BBB [3]
  brain activity uptake increase after unlabelled 1 (group 2 vs group 1): 9.5 times

## COc1cc2c(cc1OC)CN(CCc1ccc(NC(=O)c3cccc4c(=O)c5cccc(OC)c5[nH]c34)cc1)CC2 [compound 1, elacridar]
Pgp/BCRP at the BBB [4]
  dose at which brain uptake of [11C]1 started to increase: greater than 0.1 mg/kg
  half-maximum effect dose for increase of [11C]1 brain uptake: 1.55 mg/kg
Human Pgp; human, pH 7.4
  Maximal inhibitory effect (%): 100%
Pgp
  stimulation of ATPase activity: does not stimulate

## COc1cc2c(cc1OC)CN(CCc1ccc(NC(=O)c3cc(OC)c(OC)cc3NC(=O)c3cnc4ccccc4c3)cc1)CC2 [tariquidar]
Human BCRP
  BCRP transport: avid substrate of BCRP
